# Source: PubChem BioAssay
# EBI2 antag: EBI2 receptor antagonists, beta-arrestin recruitment, primary screen, cell-based, luminescence, 7a,25-OHC stimulation, uHTS. G-protein coupled receptor 183 (Homo sapiens), P32249. 7a,25-OHC stimulated. inhibition, % at 5 µM. 360,000 tested, 0.81% active. AID 651636, 2012; in the data active means inhibition above about 38%;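 further: enzyme fragment complementation signal reports receptor beta-arrestin coupling in cells; 0% = agonist plus DMSO wells and 100% = wells without agonist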
# Target sequence (P32249 whole entry, looked up, the tested form may be a part): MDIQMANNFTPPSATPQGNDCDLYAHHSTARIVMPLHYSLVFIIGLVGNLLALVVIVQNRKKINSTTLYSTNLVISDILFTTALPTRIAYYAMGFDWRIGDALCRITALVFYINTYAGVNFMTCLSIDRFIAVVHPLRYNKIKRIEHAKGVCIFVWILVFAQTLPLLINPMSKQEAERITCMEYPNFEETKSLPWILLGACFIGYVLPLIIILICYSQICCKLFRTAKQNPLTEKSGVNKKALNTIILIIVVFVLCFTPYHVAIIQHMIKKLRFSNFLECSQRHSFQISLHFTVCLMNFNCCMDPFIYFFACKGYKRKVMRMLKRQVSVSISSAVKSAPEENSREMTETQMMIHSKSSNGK
# SENP1 inh: human SENP1 catalytic domain inhibitors, primary screen, biochemical, FRET, uHTS; Sentrin-specific protease 1 (Homo sapiens), Q9P0U3; recombinant SENP1 catalytic domain, CyPet-SUMO1-YPet FRET cleavage; inhibition, % at 10 µM; 360,000 tested, 0.21% active; AID 624204, 2012;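 active means inhibition at least 30% at 10 µM, raw YFP signal under a set limit, fluorescence ratio 0.5 to 1.5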;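 further: 0% = enzyme with DMSO and 100% = no enzyme wells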
# Target sequence (Q9P0U3 419-644 limits assumed): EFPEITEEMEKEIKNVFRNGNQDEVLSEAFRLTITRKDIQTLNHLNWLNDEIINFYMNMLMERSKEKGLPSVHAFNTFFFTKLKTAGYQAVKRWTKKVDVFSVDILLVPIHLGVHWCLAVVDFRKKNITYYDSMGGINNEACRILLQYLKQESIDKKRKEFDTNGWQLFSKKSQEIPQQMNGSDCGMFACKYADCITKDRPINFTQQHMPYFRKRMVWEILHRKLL
#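 system = hSENP1 catalytic domain, recombinant | reagent = SFCypet-SUMO1-SFYpet substrate at 25 nM | doses = one dose per compound, 10 µM, 0.5% DMSO | incubation = enzyme reaction for 50 min at room temperature, dark | measured by = FRET, CFP and YFP emission | controls = no-enzyme low, enzyme-DMSO high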
# GRIN3A LBD mod: binders of NR3A ligand-binding domain, primary screen, biophysical, differential scanning fluorimetry, uHTS; Glutamate receptor ionotropic, NMDA 3A (GRIN3A) ligand-binding domain; NR3A LBD differential scanning fluorimetry, Tm shift; 0% = protein alone, 100% = glycine-bound protein; Tm shift relative to glycine control, % at 25 µM; 340,000 tested, 2.5% active; AID 1259313, 2017;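 active means melting temperature shift of at least 10% of the positive control shift, at one fixed dose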
# MPTP block: mitochondrial permeability transition pore inhibitors, primary screen, biochemical, isolated mouse mitochondria, absorbance | Ca2+ swelling absorbance, 30 min | inhibition, % at 10 µM | 360,000 tested, 1.4% active | AID 602449, 2012;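 active means inhibition of 50% or more, scaled per plate between neutral and stimulator controls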;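 further: 0% = DMSO wells given calcium and 100% = 1 mM EGTA wells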
# Starred values were filed as active, the others as inactive; nt = not tested or not shown. Hits are enriched below; roughly 4.4% of the tested compounds scored in any of these assays.
SMILES,EBI2 antag,SENP1 inh,GRIN3A LBD mod,MPTP block
CN(CC(=O)Nc1ccc(Cl)c(C(F)(F)F)c1)C(=O)C1CCC1,-13,0,2,-3
COc1ccccc1/C=C1/SC(=O)N(CCC(=O)Nc2ccc(S(=O)(=O)Nc3nccs3)cc2)C1=O,-6,0,6,-3
O=S(=O)(c1ccc(Cl)cc1)N1CCC(N2CCOCC2)CC1,5,1,-1,1
COCc1nc2ccccc2n1Cc1c(F)cccc1Cl,4,-3,-2,2
C=CCn1c(C)cc(C(=O)COC(=O)CNC(=O)c2ccccc2)c1C,-5,0,13*,0
COc1cc(OC)cc(C(=O)Nc2nnc(NC(=S)Nc3ccccc3)s2)c1,5,3,26*,0
NC1=NC(=O)CC(C(=O)NCCc2ccccc2)S1 (stereo not drawn),-5,3,10*,-3
Cc1c(C(c2ccccc2Br)c2c(C)n(C)n(-c3ccccc3)c2=O)c(=O)n(-c2ccccc2)n1C,13,0,0,1
O=C(Nc1nc2c(s1)CCCC2)c1ccc(Br)o1,-4,-3,11*,1
CC(=O)Nc1ccc(S(=O)(=O)NN=Cc2ccc(Cl)c(Cl)c2)cc1,6,1,-2,0
CC(C)C(=O)Nc1nnc(SCC(=O)Nc2ccc3c(c2)OCO3)s1,-16,1,36*,1
COc1ccc(NC(=O)c2ccc(S(=O)(=O)N3CCCC3)cc2)cc1OC,-6,2,0,0
Cc1nc2ccc(NC(=O)COc3ccccc3[N+](=O)[O-])cc2s1,8,1,1,-2
O=C(/C=C/c1ccc(Br)cc1)c1ccc(NC2=NCCCS2)cc1,78*,3,-7,18
COc1ccc2c(Cl)c(C(=O)N/N=C/c3c(C)[nH]c4ccccc34)sc2c1,-3,28,32*,0
CCOc1ccc(OCCC(=O)OC(C)C(=O)Nc2ccc(C(C)=O)cc2)cc1 (stereo not drawn),7,2,20*,-1
Cc1ccc(-n2cccc2/C=C2/C(=N)N3C(=NC2=O)SN=C3S(C)(=O)=O)cc1,4,-13,7,42
C=C1CC(Cn2cc(Br)c(=O)[nH]c2=O)(c2ccc(-c3ccccc3)cc2)OC1=O (stereo not drawn),84*,1,-2,-1
CCOc1ccccc1N1CC(C(=O)Nc2cc(Cl)ccc2C)CC1=O (stereo not drawn),-8,0,-4,2
Cc1noc(C)c1CSCC(=O)NCCN1C(=O)S/C(=C\c2ccccc2F)C1=O,3,2,2,0
CCOC(=O)c1c(C)n(C)c2cc(-c3cccc(C(F)(F)F)c3)c(O)cc12,2,-2,13*,1
Nc1nc(-c2ccc(Cl)cc2)c(N=Nc2ccc(S(=O)(=O)N3CCOCC3)cc2)s1,32,6,17*,14
CC(N=C(NC#N)Nc1ccncc1)C(C)(C)C (stereo not drawn),-4,0,1,0
Cc1ccc(S(=O)(=O)NC(CC(C)C)C(=O)Nc2nccs2)cc1 (stereo not drawn),-3,3,0,-4
O=C(CN(Cc1cccs1)S(=O)(=O)c1ccc(S(=O)(=O)NC2CCCCC2)cc1)Nc1ccccc1,18,2,13*,21
SMILES,EBI2 antag,SENP1 inh,GRIN3A LBD mod,MPTP block
O=C(Cn1nnc2ccccc2c1=O)NCCc1ccccc1,2,-7,18*,2
Fc1ccc(Nc2nc(-c3ccncc3)cs2)cc1,10,1,6,0
COC(=O)c1[nH]nc(-c2ccccc2)c1-c1ccccc1,15,3,-1,3
Cn1c(=N)n(CC(O)c2ccco2)c2ccccc21 (stereo not drawn),-8,-4,2,14
CC(C)c1ccc(Oc2cccc3c2S(=O)(=O)N(C2CCCC2)CC(COCc2ccccc2)O3)cc1 (stereo not drawn),14,0,0,0
CCCCCn1ccc(=N)cc1,-13,3,11*,0
CC1CCCC(NC(=O)Cn2cc(C(F)(F)F)cc(Cl)c2=O)C1C (stereo not drawn),-8,3,1,1
CC(=O)Nc1ccc(S(=O)(=O)N2CCc3c(Cl)cccc3C2)cc1,1,4,-5,-1
Cc1cc(-c2ccccc2C(=O)O)on1,-7,0,0,-1
O=C(Nc1ccc(Cl)cc1)C1CCC(=O)N1Cc1ccccc1Cl (stereo not drawn),0,2,-1,-1
Cc1ccc2c(c1)[C@@H]1CN(C)CC[C@@H]1N2S(=O)(=O)c1ccc(F)cc1,6,-1,14*,0
CN(C)c1ccc(/C=C/c2cc[n+](C)cc2)cc1,1,93,-1,6
O=C(CSc1nnc(CNC(=O)c2ccc(F)cc2)o1)NCc1ccc2c(c1)OCO2,0,3,-1,0
CCOc1ccc(NC(=O)CN(C)CC(=O)Nc2ccccc2SC)cc1OCC,-9,-1,18*,2
CCOC(=O)C1=C(C)N=c2s/c(=C\c3ccc(C(=O)O)cc3)c(=O)n2C1c1ccc(OC)cc1OC (stereo not drawn),12,19,429*,2
Cc1ccc(C(=O)C2=C(O)C(=O)N(c3ncccn3)C2c2ccc(Cl)cc2)o1 (stereo not drawn),1,-1,13*,8
O=C1c2ccccc2-c2nnc(-c3ccccc3)cc21,70*,1,5,-6
CC(=O)N1CCOc2ccc(S(=O)(=O)NC[C@H]3O[C@@H](n4ccc(N)nc4=O)[C@H](O)[C@@H]3O)cc21,2,4,nt,-1
CC(=O)Nc1cc([N+](=O)[O-])ccc1N1CCOCC1,-6,-1,-3,0
C/C(=N\Nc1nnc(C)c(=O)[nH]1)C(=O)O,-5,1,0,-1
C=CCN1C(=O)[C@@H]2Cc3c([nH]c4ccccc34)C(c3ccc(O)cc3)N2C1=S (stereo partly drawn),-7,-11,21*,1
CC(=O)N(Cc1ccccc1)c1nc(-c2ccccc2)cs1,18,1,0,-1
C#CCOCCOCCOCCNc1nc(N2CCN(C(=O)C([C@@H](C)CC)n3cc(C(N)CO)nn3)CC2)nc(N2CCN(C(=O)C([C@@H](C)CC)n3cc(C(N)COC(=O)C(F)(F)F)nn3)CC2)n1 (stereo partly drawn),nt,nt,-2,nt
CCCCCCCCCCNC(=O)CCn1[nH]c(=O)c2ccccc2c1=O,-1,0,-2,0
O=C(CSc1ccc2ccccc2c1Br)Nc1cccc(S(=O)(=O)NC2=NCCCCC2)c1,-3,1,12*,4
O=C(Nc1ccc2c(c1)oc1ccccc12)c1cccnc1,-2,1,17*,2
CC1=NN(c2ccc(Cl)cc2)C(=O)/C1=C\c1cccn1-c1ccc(S(N)(=O)=O)cc1,60*,1,22*,7
[O-][n+]1c2ccccc2cc2ccccc21,-24,-21,46*,0
